# IMP-1 inh-1: inhibitors of Pseudomonas aeruginosa IMP-1 metallo-beta-lactamase; purified IMP-1, nitrocefin hydrolysis, epi-absorbance fluorescence; inhibition, % at 5.6 µM; hit rate 0.45% among 290,000; AID 1556;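 active means inhibition above the mean plus 3 SD of all compounds in the same screening run, cut at about 4.5% in these data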;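 further: 0% = IMP-1 with DMSO and 100% = DMSO wells lacking enzyme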
#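 System: purified IMP-1 / Input: IMP-1 dispensed at 0.2 nM / Medium: 50 mM HEPES pH 7.1, 50 µM ZnSO4, 0.05% Brij 35 / Timing: 15 min enzyme–compound preincubation, then 25 min nitrocefin reaction, 25 °C / Technique: plate fluorescence quenching by hydrolysis product, ex 480/em 530 nm / Repeats: singlicate testing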
# VIM-2 inh: inhibitors of Pseudomonas aeruginosa VIM-2 metallo-beta-lactamase | hit rate 0.89% among 290,000 | inhibition, % at 5.6 µM | AID 1527 | purified VIM-2, nitrocefin hydrolysis, epi-absorbance fluorescence;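 active means inhibition above the mean of all tested compounds plus 3 SD, cutoff set per screening run, cut at about 7.5% in these data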;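 further: red hydrolysis product quenches plate fluorescence so inhibitors raise well fluorescence; 0% = enzyme with DMSO and 100% = DMSO without enzyme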
# PvdQ inh: P. aeruginosa PvdQ acylase inhibition | purified PvdQ acylase, fluorescence plate reader | inhibition, % at 10 µM | hit rate 0.063% among 340,000; in the data active means inhibition above about 30%, passing the limit was not always enough;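 further: 0% = vehicle neutral wells and 100% = reference inhibitor wells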
# PLC-gamma1 inh: blocks human PLC-gamma1 enzyme activity; hit rate 0.84% among 370,000; AID 720700; purified PLC-gamma1, fluorogenic substrate, fluorescence; inhibition, % at 12.2 µM; in the data active means inhibition above about 9.5%
# PLCb3 inh: inhibitors of human phospholipase C beta3; Q01970; Purified PLC-beta3, fluorogenic substrate, fluorescence; inhibition, % at 12.2 µM; hit rate 0.18% among 370,000; in the data active means inhibition above about 11%;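 further: 0% = median of compound wells on plate and 100% = full blocker control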
# Target sequence (Q01970 whole entry, looked up): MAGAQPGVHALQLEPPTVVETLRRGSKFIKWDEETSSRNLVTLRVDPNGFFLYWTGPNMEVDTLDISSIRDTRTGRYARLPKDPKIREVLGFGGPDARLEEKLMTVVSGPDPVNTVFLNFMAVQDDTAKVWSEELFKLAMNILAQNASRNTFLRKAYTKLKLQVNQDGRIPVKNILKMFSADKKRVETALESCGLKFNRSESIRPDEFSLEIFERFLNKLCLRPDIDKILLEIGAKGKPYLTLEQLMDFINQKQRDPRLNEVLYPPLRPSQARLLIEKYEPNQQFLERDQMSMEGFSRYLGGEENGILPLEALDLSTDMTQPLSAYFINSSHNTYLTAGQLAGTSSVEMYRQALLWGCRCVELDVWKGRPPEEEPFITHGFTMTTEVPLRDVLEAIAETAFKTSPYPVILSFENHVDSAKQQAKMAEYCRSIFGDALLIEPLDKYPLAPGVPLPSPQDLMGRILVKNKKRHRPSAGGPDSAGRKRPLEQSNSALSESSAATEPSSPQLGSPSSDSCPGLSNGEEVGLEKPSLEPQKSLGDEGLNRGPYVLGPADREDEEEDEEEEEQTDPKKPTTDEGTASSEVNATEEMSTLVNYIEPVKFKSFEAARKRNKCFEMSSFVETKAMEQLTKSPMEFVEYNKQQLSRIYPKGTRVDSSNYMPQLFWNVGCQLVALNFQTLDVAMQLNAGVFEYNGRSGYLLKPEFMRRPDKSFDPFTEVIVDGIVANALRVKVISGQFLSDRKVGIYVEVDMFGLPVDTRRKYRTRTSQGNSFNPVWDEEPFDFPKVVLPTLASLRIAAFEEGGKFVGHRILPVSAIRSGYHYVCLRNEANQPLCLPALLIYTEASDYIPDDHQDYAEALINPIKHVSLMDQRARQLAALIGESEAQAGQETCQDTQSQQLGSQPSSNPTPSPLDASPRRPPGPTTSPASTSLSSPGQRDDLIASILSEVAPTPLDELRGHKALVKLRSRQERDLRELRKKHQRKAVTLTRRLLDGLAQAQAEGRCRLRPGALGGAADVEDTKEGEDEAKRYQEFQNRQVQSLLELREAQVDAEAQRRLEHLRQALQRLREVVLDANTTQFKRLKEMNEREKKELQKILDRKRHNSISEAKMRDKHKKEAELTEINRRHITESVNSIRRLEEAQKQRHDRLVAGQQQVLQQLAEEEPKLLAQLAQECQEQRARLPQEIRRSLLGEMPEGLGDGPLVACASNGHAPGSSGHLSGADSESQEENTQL
# IMP-1 inh-2: blocks IMP-1 metallo-beta-lactamase in VIM-2 selectivity screen | shares compounds with VIM-2 inh | purified IMP-1, nitrocefin hydrolysis, epi-absorbance fluorescence | inhibition, % at 5.6 µM | 1,300 tested, under 10 active; call rule not given here;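 further: 0% = enzyme with vehicle and 100% = vehicle without enzyme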
# VIM-2 FRET ctr: VIM-2 FRET inhibition, artifact counter-screen | purified VIM-2, CCF2 FRET substrate hydrolysis | inhibition, % at 5.6 µM | shares compounds with VIM-2 inh | hit rate 23% among 1,300;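 active means inhibition above the mean of all tested compounds plus 3 SD, cut at about 19% in these data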;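 further: 0% = VIM-2 plus DMSO and 100% = no enzyme wells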
# TEM-1 counter: blocks E. coli TEM-1 beta-lactamase in VIM-2 selectivity screen. shares compounds with VIM-2 inh. Purified TEM-1, nitrocefin hydrolysis, epi-absorbance fluorescence. inhibition, % at 5.6 µM. hit rate 3% among 1,300;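 active means inhibition above that campaign's mean inhibition plus 3 SD, cut at about 0.46% in these data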;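 further: 0% = TEM-1 with DMSO and 100% = TEM-1 with 100 µM potassium clavulanate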
# VIM-2 inh conf: confirmation of P. aeruginosa VIM-2 metallo-beta-lactamase inhibitors; hit rate 96% among 1,300; shares compounds with VIM-2 inh; inhibition, % at 5.6 µM; purified VIM-2, nitrocefin hydrolysis, epi-absorbance;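 active means inhibition of the VIM-2 beta-lactamase enzyme above about 11% from the earlier first-round screen, limit read from the data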;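 further: 0% = VIM-2 with DMSO and 100% = buffer wells without enzyme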
# An asterisk follows results filed as active; i = inactive; . = no result given. This is a sample that favours compounds with a hit; in the whole collection about 2% have one here.
SMILES,IMP-1 inh-1,VIM-2 inh,PvdQ inh,PLC-gamma1 inh,PLCb3 inh,IMP-1 inh-2,VIM-2 FRET ctr,TEM-1 counter,VIM-2 inh conf
C[C@H]1[C@@H](OC(=O)NCCc2c[nH]c3ccccc23)CC[C@@]23CCCN2C(=O)CCC[C@@H]13,.,.,.,-2,-2,.,.,.,.
COc1ccc2c(c1)[C@@]1(NCCc3c1[nH]c1ccc(OC)cc31)C(=O)N2,.,.,.,-1,-3,.,.,.,.
COC(=O)C[C@H]1CC[C@H]2[C@H](COc3ccc(NS(=O)(=O)c4cccc(F)c4)cc3C(=O)N2C)O1,.,.,.,1,4,.,.,.,.
Cc1ccccc1NC(=O)N1CCCC(c2nc(-c3ccc(F)cc3)no2)C1 (centres undefined),-2,-1,-9,-1,1,.,.,.,.
CCOC(=O)c1c(C)[nH]c(C(=O)COC(=O)CNC(=O)c2ccc(Br)cc2)c1C,-2,2,1,6,3,.,.,.,.
O=C(Nc1ccccc1C(F)(F)F)N1CCN(c2ccc3nnc(-c4ccc(F)cc4)n3n2)CC1,-2,12*,-5,-7,-11,-3,-2,-8,6
O=C(NCc1cccnc1)c1cccn2c(=O)c3sccc3nc12,-1,26*,7,i,i,-3,-1,-9,51*
COC(=O)C1=C(C)N(Cc2ccc(C(F)(F)F)cc2)C(=NCc2ccc(C(F)(F)F)cc2)NC1c1ccccc1C(F)(F)F (centres undefined),.,.,.,-2,4,.,.,.,.
COC(=O)c1cc2c(c3c4cc(F)ccc4n(S(=O)(=O)c4ccccc4)c13)C(=O)N(C)C2,.,.,.,-13,-16,.,.,.,.
CC(C)(C)c1ccc(S(=O)(=O)NCC2CCCO2)cc1 (centres undefined),-2,0,-13,-1,-6,.,.,.,.
O=c1cc(CN2CCN(CCO)CC2)c2cc3c(cc2o1)CCC3,-3,17*,-17,-7,-10,-3,0,-7,33*
CC(=O)N1CN(CCCn2ccnc2)Cc2c1sc1c2CCCC1,-5,26*,-13,-4,-2,-2,-8,-5,46*
CC(C)CN1C(=O)C[C@]2(C(=O)N(C)c3ccc(NS(=O)(=O)C4CC4)cc32)C1c1ccccc1 (some centres undefined),.,.,.,6,4,.,.,.,.
Cc1cccc(Nc2c3c(nc4ncnn24)CCC3)c1,-2,13*,-4,-4,-1,-3,-5,-5,29*
CC(C)CCN(C)C1CCN(C(=O)Nc2ccc3c(c2)OCO3)CC1,.,.,.,-2,1,.,.,.,.
CCOC(=O)N1CCN(S(=O)(=O)c2ccc(C(=O)Nc3sc4c(c3C(=O)OC)CCN(C)C4)cc2)CC1,-1,77*,-5,-117,-168,-2,4,-8,82*
Cc1nn(CCC(=O)NNC(=O)NCc2ccccc2)c(C)c1[N+](=O)[O-],.,.,.,-1,-1,.,.,.,.
c1ccc2nc(-c3ccc(-n4ccnc4)cc3)ccc2c1,-2,38*,-2,-5,-15,-5,-11,-6,47*
COc1ccc(C2=Nn3c(nnc3-c3cccnc3)SC2)cc1,-2,3,-2,2,5,.,.,.,.
O=C(Nc1ccccc1Cl)OC1CC2CC1[C@H]1CCCCN1[C@H]2Cc1ccccc1 (some centres undefined),.,.,.,-3,-3,.,.,.,.
Nc1nc(NCCCN2CCOCC2)nc(Nc2ccccc2F)c1[N+](=O)[O-],-4,29*,-6,6,-2,-3,2,-11,51*
O=C(O)c1csc(-n2nc(-c3ccccc3)cc2C(F)(F)F)n1,-4,36*,2,-2,-2,-3,-1,-5,6
CC(C)C[C@@H]1NC(=O)[C@H]2C[C@@]3(C)c4ccccc4N[C@H]3N2C1=O,.,.,.,-6,-10,.,.,.,.
CCOc1cccc(-c2nnc3n2N=C(c2ccc(OC)cc2)CS3)c1,.,.,.,2,-2,.,.,.,.
O=Cc1cn(-c2ccccc2)nc1-c1ccccc1,-1,0,-8,-1,-5,.,.,.,.
SMILES,IMP-1 inh-1,VIM-2 inh,PvdQ inh,PLC-gamma1 inh,PLCb3 inh,IMP-1 inh-2,VIM-2 FRET ctr,TEM-1 counter,VIM-2 inh conf
c1ccc2nc3c(nc2c1)c1ccccc1n3CCN1CCOCC1,-3,12*,-4,-174,-274,-3,2,-6,18*
O=C(CSc1nnc(NC(=O)c2cc(Br)ccc2Cl)s1)NCC1CCCO1 (centres undefined),-3,25*,-9,-1,-7,-3,48*,-5,33*
S=c1[nH]nc(-c2ccccc2)n1C1C=CCCC1 (centres undefined),-4,15*,-1,3,1,-3,44*,-8,26*
CC(=O)N/N=C/c1cc(C(C)C)cc(/C=N/NC(C)=O)c1O,0,34*,-8,-121,-143,-1,12,-2,47*
O=C(CC(C(=O)O)c1cccc(Cl)c1Cl)c1ccccc1 (centres undefined),1,15*,4,-3,-8,-2,29*,-5,18*
Cc1cc(C)cc(Nc2c3c(nc4ncnn24)CCC3)c1,-3,32*,-4,-14,-12,-2,0,-6,48*
NC(=O)COc1cc2oc(=O)c3c(c2cc1Cl)CCCC3,0,14*,-17,-20,-30,-3,-3,-3,19*
O=C(OCc1cn(Cc2ccc(F)cc2)nn1)N1CCOCC1,.,.,.,2,3,.,.,.,.
CCNCc1cc(Br)c(OCC(=O)Nc2ccccc2)c(OC)c1,-2,2,-11,-1,1,.,.,.,.
O=C(/C=C/c1ccccc1)OCC(=O)N1CCN(c2ccccc2)CC1,.,.,-6,-1,0,.,.,.,.
NC1=[N+](Cc2ccccc2)C[C@H]2C(=C3CCCC[C@H]3n3c(=O)n(-c4ccccc4)c(=O)n32)N1,.,.,.,-2,3,.,.,.,.
COP1(=O)CCOCC[C@H](CC(C)C)NC(=O)[C@H](CC(C)C)N1 (some centres undefined),.,.,.,-1,-2,.,.,.,.
CN(C)C1CCN(Cc2cc(COCc3ccccc3)c3cccnc3c2O)C1 (centres undefined),.,.,-11,.,.,.,.,.,.
Cc1cc(OCC(=O)NC2CC(C)(C)NC(C)(C)C2)c2c(C)c(C)c(=O)oc2c1,1,14*,2,-134,-190,-4,2,-7,18*
COc1ccc(C(=O)/C=C(\Nc2ccc(F)cc2)c2ccc(OC)cc2OC)c(OC)c1,.,.,.,-6,-13,.,.,.,.
C[C@H]1Cn2nncc2Cn2c3ccccc3c(=O)n21,.,.,.,-26,-33,.,.,.,.
